Common to all, as to assay type: cell-based
Assay [1] has as its target Histone-lysine N-methyltransferase EZH2 (Mus musculus) (UniProt Q61188). The assay can be described thus: Inhibition of EZH2 in mouse B16-F1 migrating cells assessed as fold change in H3K27me3-buffered regulated Arid4a-mRNA expression at 3 uM measured by ChIP-seq analysis relative to control cells. The gist of the method:
(§1)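 Confluent B16-F1 cells on fibronectin-coated plates, cultured at 37 °C and 7% CO2, were scratched at multiple sites to induce migration. They were then held 3 h in growth medium containing 3 µM GSK343, with the inhibitor added 3 h before lysis. Unscratched cells served as controls. Poly A mRNA was analysed by RNA-seq (n=3 GSK343, n=5 controls). Linear models removed batch effects, and buffered genes were those altered only under GSK343 (FDR <0.05, fold change >1.3).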

Assay [2] has the same target. The assay can be described thus: Inhibition of EZH2 in mouse B16-F1 migrating cells assessed as fold change in H3K27me3-independent regulated Klf15-mRNA expression at 3 uM measured by […] analysis relative to control cells. In outline: (§2)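 Confluent B16-F1 cells on fibronectin-coated plates were scratched at multiple sites, washed once with DMEM and left to migrate 3 h in growth medium (37 °C, 7% CO2); unscratched cells served as control. GSK343 (3 µM) was added 3 h before lysis. Poly A mRNA was sequenced (RNA-seq), with 5 replicates for untreated and 3 for treated cells. Differential expression was called by linear model with batch correction, at FDR <0.05 and fold change ≥1.3.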

Assay [3] has the same target. Put plainly: Inhibition of EZH2 in mouse B16-F1 migrating cells assessed as fold change in H3K27me3-dependent regulated Gm43909-mRNA expression at 3 uM measured by […] analysis relative to control cells. The gist of the method:
as §2

Assay [4] has the same target. Put plainly: Inhibition of EZH2 in mouse B16-F1 migrating cells assessed as fold change in H3K27me3-buffered regulated 5031439G07Rik-mRNA expression at 3 uM measured by […] analysis relative to control cells. In outline: as §1
Assay [5] has the same target. Put plainly: Inhibition of EZH2 in mouse B16-F1 migrating cells assessed as fold change in H3K27me3-independent regulated Maff-mRNA expression at 3 uM measured by […] analysis relative to control cells. The gist of the method: as §2
The target is the same in assay [6]. Put plainly: Inhibition of EZH2 in mouse B16-F1 migrating cells assessed as fold change in H3K27me3-buffered regulated Gabre-mRNA expression at 3 uM measured by ChIP-seq analysis relative to control cells. The gist of the method:
as §1

Assay [7] shares this target. Put plainly: Inhibition of EZH2 in mouse B16-F1 migrating cells assessed as fold change in H3K27me3-buffered regulated 1810058I24Rik-mRNA expression at 3 uM measured by ChIP-seq analysis relative to control cells. The gist of the method:
as §1

For assay [8] the target is unchanged. Put plainly: Inhibition of EZH2 in mouse B16-F1 migrating cells assessed as fold change in H3K27me3-independent regulated Cep290-mRNA expression at 3 uM measured by […] analysis relative to control cells. In outline:
as §2

Assay [9] shares this target. The assay can be described thus: Inhibition of EZH2 in mouse B16-F1 migrating cells assessed as fold change in H3K27me3-buffered regulated Edrf1-mRNA expression at 3 uM measured by ChIP-seq analysis relative to control cells. The gist of the method:
as §1

The target is the same in assay [10]. The assay can be described thus: Inhibition of EZH2 in mouse B16-F1 migrating cells assessed as fold change in H3K27me3-independent regulated Cntnap1-mRNA expression at 3 uM measured by […] analysis relative to control cells. The gist of the method: as §2
The target is the same in assay [11]. The assay can be described thus: Inhibition of EZH2 in mouse B16-F1 migrating cells assessed as fold change in H3K27me3-independent regulated Dlx6-mRNA expression at 3 uM measured by […] analysis relative to control cells. In outline:
as §2

For assay [12] the target is unchanged. The assay can be described thus: Inhibition of EZH2 in mouse B16-F1 migrating cells assessed as fold change in H3K27me3-buffered regulated Rhobtb3-mRNA expression at 3 uM measured by […] analysis relative to control cells. The gist of the method: as §2
Assay [13] has the same target. Put plainly: Inhibition of EZH2 in mouse B16-F1 migrating cells assessed as fold change in H3K27me3-buffered regulated Irf1-mRNA expression at 3 uM measured by […] analysis relative to control cells. In outline: as §1
In assay [14] the target is T1, RNA polymerase II (Mus musculus) (UniProt P08775+Q8CFI7+P97760+A0A3Q4L2S8+Q80UW8+P61219+P62488+Q923G2+P60898+O08740+Q63871+P62876). The assay can be described thus: Inhibition of RNA polymerase II in mouse B16-F1 migrating cells assessed as fold change in Cbx1-RNA stability at 0.1 mM measured by […] analysis relative to control cells.
Assay [15] addresses T1, RNA polymerase II (Mus musculus). Put plainly: Inhibition of RNA polymerase II in mouse B16-F1 migrating cells assessed as fold change in Dpy19l4-RNA stability at 0.1 mM measured by ChIP-seq analysis relative to control cells.
Assay [16] has the same target. Put plainly: Inhibition of RNA polymerase II in mouse B16-F1 migrating cells assessed as fold change in Fkbp8-RNA stability at 0.1 mM measured by ChIP-seq analysis relative to control cells.
Assay [17] shares this target. Put plainly: Inhibition of RNA polymerase II in mouse B16-F1 migrating cells assessed as fold change in Kif18a-RNA stability at 0.1 mM measured by ChIP-seq analysis relative to control cells.
The target is the same in assay [18]. Put plainly: Inhibition of RNA polymerase II in mouse B16-F1 migrating cells assessed as fold change in Alkbh8-RNA stability at 0.1 mM measured by […] analysis relative to control cells.
Assay [19] shares this target. Put plainly: Inhibition of RNA polymerase II in mouse B16-F1 migrating cells assessed as fold change in Dock10-RNA stability at 0.1 mM measured by ChIP-seq analysis relative to control cells.
Assay [20] shares this target. The assay can be described thus: Inhibition of RNA polymerase II in mouse B16-F1 migrating cells assessed as fold change in Pde12-RNA stability at 0.1 mM measured by […] analysis relative to control cells.
For assay [21] the target is unchanged. Put plainly: Inhibition of RNA polymerase II in mouse B16-F1 migrating cells assessed as fold change in Trappc8-RNA stability at 0.1 mM measured by […] analysis relative to control cells.
Assay [22] has the same target. The assay can be described thus: Inhibition of RNA polymerase II in mouse B16-F1 migrating cells assessed as fold change in Arf6-RNA stability at 0.1 mM measured by […] analysis relative to control cells.
Assay [23] shares this target. Put plainly: Inhibition of RNA polymerase II in mouse B16-F1 migrating cells assessed as fold change in Ifit2-RNA stability at 0.1 mM measured by […] analysis relative to control cells. The gist of the method: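 Mouse B16-F1 melanoma cells grown to confluence on fibronectin in DMEM/10% FCS at 37 °C, 7% CO2. Migration induced by multiple scratches and 3 h incubation; unscratched controls. DRB 0.1 mM added 3 h before lysis. RNA from poly A-selected mRNA was sequenced (RNA-seq, three replicates per DRB group). Fold change computed for DRB-treated migrating vs DRB-treated control cells; cutoffs fold change >1.3, FDR <0.05.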

The target is the same in assay [24]. Put plainly: Inhibition of RNA polymerase II in mouse B16-F1 migrating cells assessed as fold change in Rps8-RNA stability at 0.1 mM measured by […] analysis relative to control cells.

Molecules are shown by their SMILES.

Sequence of Histone-lysine N-methyltransferase EZH2 (Mus musculus) (Q61188 whole entry): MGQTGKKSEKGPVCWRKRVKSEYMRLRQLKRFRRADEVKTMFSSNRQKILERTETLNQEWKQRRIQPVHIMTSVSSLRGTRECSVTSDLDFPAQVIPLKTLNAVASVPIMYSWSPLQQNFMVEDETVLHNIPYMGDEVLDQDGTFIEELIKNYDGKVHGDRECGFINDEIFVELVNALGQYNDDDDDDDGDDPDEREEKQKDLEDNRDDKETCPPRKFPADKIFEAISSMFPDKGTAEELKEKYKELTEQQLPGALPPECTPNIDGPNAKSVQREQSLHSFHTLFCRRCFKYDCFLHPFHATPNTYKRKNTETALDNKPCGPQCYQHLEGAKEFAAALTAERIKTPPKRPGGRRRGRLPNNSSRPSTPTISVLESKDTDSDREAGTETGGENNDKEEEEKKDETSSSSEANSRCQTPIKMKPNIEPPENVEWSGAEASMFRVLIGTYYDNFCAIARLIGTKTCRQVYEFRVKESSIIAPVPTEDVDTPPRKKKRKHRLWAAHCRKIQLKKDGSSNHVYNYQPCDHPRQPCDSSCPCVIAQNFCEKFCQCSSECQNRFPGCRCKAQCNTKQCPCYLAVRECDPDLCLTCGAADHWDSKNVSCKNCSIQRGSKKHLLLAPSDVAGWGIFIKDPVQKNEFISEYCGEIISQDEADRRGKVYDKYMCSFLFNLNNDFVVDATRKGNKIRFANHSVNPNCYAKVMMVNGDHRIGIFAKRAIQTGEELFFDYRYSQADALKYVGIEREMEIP

With `CCCc1cc(C)[nH]c(=O)c1CNC(=O)c1cc(-c2ccnc(N3CCN(C)CC3)c2)cc2c1cnn2C(C)C`, the log2FC in assay [1] is -0.47; in assay [2], -0.5; in assay [3], -0.39; in assay [4], 0.45; in assay [5], 0.76; in assay [6], -0.84. Moreover, the log2FC is 0.47 in assay [7]; -0.62 in assay [8]; -0.41 in assay [9]; -0.76 in assay [10]; -0.86 in assay [11]; -0.62 in assay [12]. Besides, the log2FC in [13] is -0.62.

Take `OC[C@H]1O[C@@H](n2cnc3cc(Cl)c(Cl)cc32)[C@H](O)[C@@H]1O`: the log2FC in assay [14] was -0.56; in assay [15], -0.58; in assay [16] it was 0.41; in assay [17], -1.13; in assay [18], -0.55; in [19] it was -0.68. For the same compound, the log2FC is -0.77 in assay [20]; -0.62 in assay [21]; -0.51 in assay [22]; -0.69 in assay [23]; 0.41 in assay [24].

(Values after ChEMBL document CHEMBL5674883, “The Heterochromatin Landscape in Migrating Cells and the Importance of H3K27me3 for Associated Transcriptome Alterations” (Cells, 2018).)
